SR-BI DiI inh: inhibitors of mouse SR-BI mediated HDL lipid uptake | Q61009 | ldlA[mSR-BI] CHO cells, DiI-HDL uptake fluorescence, 3 h | inhibition, % at 12.5 µM | 0.96% of 320,000 active | AID 488896;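 active = mean replicate inhibition of at least 70% and a set share of replicates each scoring 70 or more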;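 note: 0% = median of neutral control wells and 100% = median of positive control wells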
RAD54 branch: inhibitors of human RAD54 branch migration. RAD54 Holliday junction branch migration, FAM/BHQ fluorescence. inhibition, % at 10.4 µM. 0.14% of 360,000 active. AID 602329;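 active = mean normalized replicate activity at least 40 and at least half of replicates scoring 40 or more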;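 note: 0% = median of neutral control wells and 100% = median of positive control wells; inhibitors cause a drop in the FAM fluorescence signal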
Target sequence (Q92698 whole entry, looked up): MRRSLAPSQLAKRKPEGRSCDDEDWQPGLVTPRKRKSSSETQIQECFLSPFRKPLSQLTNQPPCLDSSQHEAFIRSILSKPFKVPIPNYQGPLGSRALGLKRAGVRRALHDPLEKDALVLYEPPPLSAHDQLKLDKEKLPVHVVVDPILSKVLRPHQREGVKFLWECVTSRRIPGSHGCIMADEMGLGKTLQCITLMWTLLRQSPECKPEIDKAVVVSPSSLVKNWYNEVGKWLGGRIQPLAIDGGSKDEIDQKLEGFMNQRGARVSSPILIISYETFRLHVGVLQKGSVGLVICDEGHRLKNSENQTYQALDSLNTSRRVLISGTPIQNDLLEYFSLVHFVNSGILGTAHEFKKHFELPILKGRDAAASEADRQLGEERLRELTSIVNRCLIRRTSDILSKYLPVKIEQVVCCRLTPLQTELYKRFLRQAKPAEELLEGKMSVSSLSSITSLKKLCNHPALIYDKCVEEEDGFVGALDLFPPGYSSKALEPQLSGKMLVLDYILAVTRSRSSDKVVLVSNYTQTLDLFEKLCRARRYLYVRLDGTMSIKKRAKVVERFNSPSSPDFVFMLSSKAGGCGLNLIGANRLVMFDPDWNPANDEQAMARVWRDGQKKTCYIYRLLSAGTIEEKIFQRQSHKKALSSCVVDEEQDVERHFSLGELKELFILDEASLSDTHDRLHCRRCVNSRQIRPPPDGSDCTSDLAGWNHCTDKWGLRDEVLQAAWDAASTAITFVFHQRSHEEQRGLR
S100A4 MyoIIA: S100A4-myosin IIA interaction inhibition; P26447; S100A4/TAMRA-MyoIIA peptide fluorescence polarization; inhibition, % at 10.7 µM; 0.14% of 360,000 active;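 active = mean inhibition of at least 70% across replicates, with every replicate also reaching that level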
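incubation = readout 5 min after mixing, signal stable up to 60 min | system = S100A4 monomer protein | buffer or medium = HEPES pH 7.2 with CaCl2, KCl, NaCl, DTT, Triton | benchmarks = neutral control DMSO, positive control TFP | also added = fluorescent myosin IIA peptide, 5 nM | compound dosing = one concentration per compound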
dFosB act-1: mouse delta FosB homodimer activation; P13346; purified delta FosB, TAMRA-CDK5 oligo fluorescence polarization; percent of positive-control signal above neutral wells; activation, % at 25 µM; 0.99% of 340,000 active;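 active = mean activation above about 17%, with every replicate also reaching it, limit read from the data, passing the limit was not always enough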
PvdQ inh: blocks Pseudomonas aeruginosa PvdQ acylase activity; 0.063% of 340,000 active; inhibition, % at 10 µM; purified PvdQ acylase, fluorescence plate reader; in the data active = inhibition above about 30%, passing the limit was not always enough;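 note: 0% = vehicle neutral wells and 100% = reference inhibitor wells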
SR-BI uptake up: activators of SR-BI mediated HDL lipid uptake. activation, % at 12.5 µM. 0.096% of 320,000 active. CHO ldlA[mSR-BI] cells, DiI-HDL uptake fluorescence, 3 h; 100 = double the neutral-control signal;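 active = mean replicate activation of at least 60% and every replicate at or above 60%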;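 note: 0% = median plate neutral-control signal and 100% = twice that signal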
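Material – SR-BI-overexpressing, LDLR-lacking CHO cells · Medium – BSA-supplemented, HEPES-buffered Ham's F12, pH 7.4 · Doses – single concentration · Times – compound with DiI-HDL co-incubation, 3 h at 37 °C · Measured by – bottom-read fluorescence, 550/595 nm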
dFosB act-2: activators of mouse delta FosB homodimer DNA binding | activation, % at 24.9 µM | purified delta FosB, TAMRA-CDK5 oligo fluorescence polarization; normalised: neutral wells 0, positive control 100 | shares compounds with dFosB act-1 | 2,400 tested, under 10 active;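 active = highest replicate activation at or above 34% and every replicate reaching that threshold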;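 note: higher polarization means more probe DNA bound by delta FosB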
An asterisk follows results filed as active; ? = inconclusive; / = no result given; ! = not confirmed by another sample. Only some compounds are listed: those with a hit (about 1.6% of all), similar ones and a draw of the others.

SMILES	SR-BI DiI inh	RAD54 branch	S100A4 MyoIIA	dFosB act-1	PvdQ inh	SR-BI uptake up	dFosB act-2
CN(CC(=O)Nc1ccc(Cl)c(C(F)(F)F)c1)C(=O)CCc1nc2ccccc2c(=O)[nH]1	-14	6	-1	52*	-14	14	4
CN(c1ncnc(N)c1[N+](=O)[O-])C1CCS(=O)(=O)C1 (stereo unspecified)	-10	4	-4	6	3	10	/
C[C@H](CO)N1C[C@H](C)[C@@H](CN(C)S(=O)(=O)c2cn(C)cn2)Oc2c(NC(=O)Nc3cccc4ccccc34)cccc2C1=O	/	-17	3	/	/	/	/
O=C(C[C@H]1CC[C@@H](NC(=O)c2cccc(F)c2)[C@H](CO)O1)NCCN1CCCC1	/	-2	16	/	/	/	/
O=C(Nc1ccccc1)N[C@@H]1CC[C@@H](CCNC(=O)c2ccccc2F)O[C@@H]1CO	/	-7	5	/	/	/	/
O=C1c2cccc3cccc(c23)C(=O)N1CCN1CCN(C(=S)Nc2ccc(Cl)cc2)CC1	68	0	3	-4	-6	-68	/
CNC[C@H]1Oc2cc(C#Cc3cccnc3)ccc2S(=O)(=O)N([C@@H](C)CO)C[C@@H]1C	/	7	2	/	/	/	/
Cc1ccccc1NC(=O)CSc1nc(N)c(C#N)c(-c2cccs2)c1C#N	-3	8	/	61*	-1	3	3
Cc1c(Cl)cccc1NC(=O)CC1Sc2ccccc2NC1=O (stereo unspecified)	0	2	2	46*	-8	0	2
O=C(C[C@H]1CC[C@@H](NC(=O)C2CCOCC2)[C@H](CO)O1)Nc1ccccc1	/	/	1	/	/	/	/
O=C1[C@H](Oc2ccccc2)[C@@H](c2ccccc2)N1c1ccncc1	5	-4	7	18*	-11	-5	2
Cc1cc(C)n(CC(=O)NNC(=O)CCCOc2ccc(Cl)c(C)c2)n1	-12	-4	-2	21*	27	12	-2
CCOc1cccc2sc(=NC(=O)c3ccco3)n(CC(=O)OC)c12	/	/	3	-13	0	/	/
N#CC1=C(N)N2C(=C(C#N)C1c1cccc(Br)c1)Nc1ccccc12 (stereo unspecified)	31	/	13	27*	-8	-31	-1
CO[C@H](CN(C)S(=O)(=O)c1ccccc1)[C@H](C)CN(C(=O)Nc1ccccc1F)[C@H](C)CO	/	5	-3	/	/	/	/
Cc1cc(C)c(C)c(C(=O)COC(=O)CNC(=O)CN2C(=O)c3ccccc3C2=O)c1C	9	2	-1	43*	-6	-9	?
CCN(CC)S(=O)(=O)c1ccc(-c2nnc(SCC(=O)Nc3ccc4c(c3)OCO4)o2)cc1	24	/	1	31*	3	-24	-2
COc1ccc(NC(=O)c2c[nH]c(=O)n(-c3ccc(C)c(C)c3)c2=O)c(OC)c1	-13	5	4	35*	-10	13	4
CCOC(=O)c1sc2nc(C)[nH]c(=S)c2c1C	1	/	12	21*	-16	-1	3
COc1ccc2cc3[n+](cc2c1OC)CCc1cc2c(cc1-3)OCO2	-1	72*	7	36*!	0	1	2
CCOc1cc(/C=N/NC(=O)c2ccc(CN3CCOCC3)cc2)ccc1OCc1ccccc1	35	0	/	21*	-10	-35	-4
COc1ccccc1-c1nnc(NC(=O)c2ccc3c(c2)OCO3)s1	34	/	-5	59*	-10	-34	2
C[C@@H]1CN([C@H](C)CO)C(=O)c2cc(-c3cccc(F)c3)cnc2O[C@@H]1CN(C)C(=O)C1CCC1	/	8	7	/	/	/	/
O=C(NC1CCCC1)N1CC(=O)N2[C@@H](CO)[C@H](c3ccc(/C=C/c4ccccc4)cc3)[C@@H]2C1	/	/	9	/	/	/	/
CN1CCN(Cc2nc3ccccc3c(=O)n2Cc2nc(-c3ccc4ccccc4c3)cs2)CC1	-13	/	2	27*!	1	13	3
SMILES	SR-BI DiI inh	RAD54 branch	S100A4 MyoIIA	dFosB act-1	PvdQ inh	SR-BI uptake up	dFosB act-2
CC(C)CN(C(=O)CSc1nnnn1-c1ccccc1)c1c(N)n(CC(C)C)c(=O)[nH]c1=O	8	/	-8	38*	-9	-8	3
O=C1/C(=C\c2cccc(O)c2)SC(=S)N1Cc1ccccc1	-8	-5	-1	-1	2	8	/
Cc1ccc2c(c1)CC(C)N2S(=O)(=O)c1nnc(NC(=O)CC(C)C)s1 (stereo unspecified)	2	-6	4	27*	-16	-2	1
Cc1cccc(NC(=O)COC(=O)c2n[nH]c3ccccc23)c1C	-21	-2	-2	25*	-15	21	7
Cn1cnc(S(=O)(=O)N2CCCCN3[C@@H](CO)[C@@H](c4ccc(-c5ccccc5F)cc4)[C@@H]3C2)c1	/	-9	5	/	/	/	/
Cn1c2ccccc2c2ccc3c(c21)C(=O)C=CC3=O	20	/	-3	-23	-1	-20	/
CCOC(=O)c1c(CSC(=N)N)n(-c2ccc(C)cc2)c2cc(Br)c(OC(C)=O)cc12	3	8	/	37*	-46	-3	2
C[C@@H]1CN([C@@H](C)CO)C(=O)c2cc(NC(=O)c3ccccc3)ccc2O[C@@H](C)CCCCO[C@@H]1CN(C)C(=O)Cc1ccccc1	/	6	4	/	/	/	/
COc1ccc([N+](=O)[O-])cc1NC(=O)CCNC(=O)Cn1ccc2ccccc2c1=O	/	/	0	19*	4	/	-5
COc1ccc(C(=O)Nc2nnc(SCC(=O)NC3CC3)s2)cc1	/	1	9	22*	-15	/	3
COc1ccc(S(=O)(=O)N[C@H]2CC[C@@H](CC(=O)N3CCN(c4ccccc4)CC3)O[C@H]2CO)cc1	/	6	6	/	/	/	/
COc1ccc(CN2CN(S(=O)(=O)c3cccs3)c3nc4ccccc4nc32)cc1	/	/	-3	58*	6	/	-3
CCN1[C@@H]2Cn3c(ccc(/C=C/c4ccccc4)c3=O)[C@H]1[C@@H](C(=O)NC1Cc3ccccc3C1)[C@@H]2CO	/	/	-6	/	/	/	/
CCOC(=O)c1cnc2c(cnn2C)c1NCc1ccc(OC)cc1	79*	5	-3	29*	-13	-79	4
CCc1sc(C(=O)Nc2cc(Cl)ccc2N2CCCCC2)cc1C	68	2	/	-1	1	-68	/
COc1ccc(OC)c2sc(N(CCCN(C)C)C(=O)CCS(=O)(=O)c3ccccc3)nc12	-44	38	0	-4	7	44	/
Cc1cc(NC(=O)CSc2nc3c([nH]c4ccccc43)c(=O)n2-c2cccc(C(F)(F)F)c2)no1	52	7	/	-2	-13	-52	/
COc1ccc2c3c([nH]c2c1)[C@@H](CO)N(C(C)=O)CC31CN(S(=O)(=O)c2ccccc2)C1	/	/	-11	/	/	/	/

Screening results from PubChem BioAssay.
